In brackets after ≈: the same amount, converted by molar mass.
How the values were obtained:
[1] = system: Mycobacterium tuberculosis; test: Bactericidal activity against wild type Mycobacterium tuberculosis H37Rv infected in IFN-gamma-stimulated primary human monocyte-derived macrophages assessed as reduction of log10CFU at 30 times MIC incubated for 7 days followed by compound washout measured after 3 weeks; format: functional
Procedure, shortened: (§1)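 Monocytes from healthy donors isolated by CD14 selection. Differentiated 2 weeks in 40% human plasma with 0.5 ng/mL GM-CSF and TNF-alpha, 10% O2. Then 5 ng/mL IFN-gamma overnight, infected with wild-type Mtb at MOI 0.1. Compound added at 24 h, 1% DMSO final, 7 days. Viability inspected visually; lysed in 0.55% Triton-X and plated on 7H11/OADC for CFU.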

[2] = Cytotoxicity against human HepG2 cells assessed as decrease in ATP signal after 2 days by CellTiter-Glo assay; format: cell-based; conditions: read-out: LD50
Procedure, shortened: (§2)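 HepG2 in DMEM with 10% FBS, pyruvate, glutamine, HEPES and nonessential amino acids, seeded 3000 cells/well in 384-well plates. Compound for 2 days at 1% final DMSO. ATP read by CellTiter-Glo luminescence. LD50 = 50% drop in ATP signal vs DMSO. SI = LD50/MIC90 against replicating Mtb.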

[3] = system: Mycobacterium tuberculosis; test: Antibacterial activity against replicating form of wild type Mycobacterium tuberculosis H37Rv assessed as growth inhibition after 7 days by high-throughput screening assay; format: functional; conditions: 168 h
Procedure, shortened: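 Wild-type H37Rv in 7H9 with glycerol, tyloxapol, ADN, in 96-well plates. Set up as the 384-well screen: OD580 0.01 start, compound in DMSO, 7 days at 37 °C, 20% O2, 5% CO2. OD580 read; MIC90 = 90% growth inhibition vs DMSO control.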

[4] = system: Mycobacterium tuberculosis; test: Antibacterial activity against non-replicating form of wild type Mycobacterium tuberculosis H37Rv assessed as growth inhibition after 3 days by high-throughput screening assay; format: functional; conditions: 72 h
[5] = Selectivity index, ratio of LD50 for human HepG2 cells to MIC90 for replicating form of Mycobacterium tuberculosis H37Rv; format: toxicity, cell-based; conditions: read-out: Selectivity Index; procedure, shortened: as §2
[6] = system: Mycobacterium tuberculosis; test: Bactericidal activity against wild type Mycobacterium tuberculosis H37Rv infected in IFN-gamma-stimulated primary human monocyte-derived macrophages assessed as reduction of log10CFU incubated for 7 days followed by compound washout measured after 3 weeks; format: functional; procedure, shortened: as §1
[7] = Genotoxicity in mouse lymphoma cells; format: toxicity, cell-based
[8] = system: Mycobacterium tuberculosis; test: Antibacterial activity against replicating form of Mycobacterium tuberculosis MC2 6220 assessed as growth inhibition after 7 days by high-throughput screening assay; format: functional; conditions: MC2 6220, 168 h
Procedure, shortened: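 Attenuated Mtb mc26220 ΔpanCDΔlysA in 7H9 with glycerol, tyloxapol, OADC, casein amino acids, 240 μg/mL L-lysine, 24 μg/mL pantothenate. Mid-log cells diluted to OD580 0.01 in 384-well plates, compound in DMSO, 7 days at 37 °C, 20% O2, 5% CO2. OD580 read; MIC90 = 90% growth inhibition vs DMSO.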

[9] = system: Mycobacterium tuberculosis; test: Antibacterial activity against non-replicating form of Mycobacterium tuberculosis MC2 6220 assessed as growth inhibition after 3 days by high-throughput screening assay; format: functional; conditions: MC2 6220, 72 h
Procedure, shortened: (§3)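 Log-phase mc26220 washed in PBS/tyloxapol, resuspended in Sauton's-based NR medium (butyrate, 0.5 mM NaNO2, pH 5.0) at OD580 0.1. Compound exposure 3 days at 37 °C, 1% O2, 5% CO2. Then R medium added (5-fold dilution), 7 days outgrowth at 20% O2. OD580 read; MIC90 = 90% inhibition vs DMSO.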

[10] = Selectivity index, ratio of LD50 for human HepG2 cells to MIC90 for replicating form of Mycobacterium tuberculosis mc'2 6220; format: toxicity, cell-based; conditions: read-out: Selectivity Index; procedure, shortened: as §2
[11] = system: Mycobacterium tuberculosis; test: Antibacterial activity against non-replicating form of Mycobacterium tuberculosis MC2 6220 assessed as growth inhibition after 7 days by high-throughput screening assay; format: functional; conditions: MC2 6220, 168 h; procedure, shortened: as §3

Compound `CO[C@H]1/C=C/O[C@@]2(C)Oc3c(C)c(O)c4c(O)c(c(/C=N/N5CCN(C)CC5)c(O)c4c3C2=O)NC(=O)/C(C)=C\C=C\[C@H](C)[C@H](O)[C@@H](C)[C@@H](O)[C@@H](C)[C@H](OC(C)=O)[C@@H]1C` [RIFAMPIN] has a log10cfu [1] of 1.

For `CCc1c(F)c(=O)oc2c1c1c(c3oc([N+](=O)[O-])cc32)C=CC(C)(C)O1`, the CC50 at 48 h [2] was > 25 µg/mL, the MIC90 [3] was 0.6 µg/mL (≈ 1.67 µM) and the MIC90 [4] was 1 µg/mL (≈ 2.78 µM). The selectivity ratio [5] was > 40.

`CCCc1cc(=O)oc2c3c(cc(OCCN4CCOCC4)c12)O[C@@H]([N+](=O)[O-])[C@@H]3O` gave a CC50 at 48 h [2] of 0.8 µg/mL (≈ 1.9 µM), an MIC90 [3] of 0.08 µg/mL (≈ 0.19 µM) and an MIC90 [4] of 0.08 µg/mL (≈ 0.19 µM). The selectivity ratio [5] was 10.

In the case of `Cc1cc(=O)oc2c1c1c(c3oc([N+](=O)[O-])cc32)C=CC(C)(C)O1`, the CC50 at 48 h [2] is reported as 1 µg/mL (≈ 3.06 µM), the MIC90 [3] is reported as 0.08 µg/mL (≈ 0.244 µM) and the MIC90 [4] is reported as 0.2 µg/mL (≈ 0.611 µM). For the same compound, the selectivity ratio [5] was 16.

With `CCCc1cc(=O)oc2c1c(OCCN1CCOCC1)cc1oc([N+](=O)[O-])cc12` the CC50 at 48 h [2] was 10 µg/mL (≈ 24.9 µM), the MIC90 [3] was 0.08 µg/mL (≈ 0.199 µM) and the MIC90 [4] was 0.2 µg/mL (≈ 0.497 µM). For the same compound, the selectivity ratio [5] was 125, the log10cfu [6] was 1 and the Activity [7] was “Non-toxic”.

For `O=c1oc2c3c(cc(OCCN4CCOCC4)c2c2c1CCCC2)O[C@H]([N+](=O)[O-])[C@H]3O` (racemic), the MIC90 [8] was < 1 µg/mL, the MIC90 [9] was < 1 µg/mL and the CC50 at 48 h [2] was 0.4 µg/mL (≈ 0.925 µM). The selectivity ratio [10] was > 0.3.

With `CCCc1cc(=O)oc2cc(N(C)C)c3c(c12)OC(C)(C)C=C3` the MIC90 [8] was > 16 µg/mL, the MIC90 [9] was > 16 µg/mL and the CC50 at 48 h [2] was > 16 µg/mL. The MIC90 [11] was 2 µg/mL (≈ 6.38 µM).

In the case of `CCCc1cc(=O)oc2cc(N3CCNCC3)c3c(c12)OC(C)(C)C=C3.O=C(O)C(F)(F)F`, the MIC90 [8] is reported as 23 µg/mL, the MIC90 [9] is reported as > 23 µg/mL and the CC50 at 48 h [2] is reported as 12 µg/mL. It also gave a selectivity ratio [10] of 0.5.

With `O=[N+]([O-])c1cc2ccccc2o1` the MIC90 [8] was 0.2 µg/mL (≈ 1.23 µM), the MIC90 [9] was > 100 µg/mL and the CC50 at 48 h [2] was 3 µg/mL (≈ 18.4 µM). The selectivity ratio [10] was 16.

For `CCCc1cc(=O)oc2c1c(OCc1ccc(F)cc1)cc1oc([N+](=O)[O-])cc12`, the CC50 at 48 h [2] was > 100 µg/mL, the MIC90 [3] was 0.6 µg/mL (≈ 1.51 µM) and the MIC90 [4] was 3 µg/mL (≈ 7.55 µM). For the same compound, the selectivity ratio [5] was > 160, the log10cfu [6] was 1 and the Activity [7] was “Non-toxic”.

For `CCCc1cc(=O)oc2c1c(OCCN1CCOCC1)cc1[nH]c([N+](=O)[O-])cc12`, the MIC90 [8] was > 50 µg/mL, the MIC90 [9] was > 50 µg/mL and the CC50 at 48 h [2] was 25 µg/mL (≈ 62.3 µM). The selectivity ratio [10] was < 0.5.

Work on `CCCc1cc(=O)oc2c1c1c(c3oc([N+](=O)[O-])cc32)C=CC(c2ccccc2)O1` (stereo unspecified) yielded an MIC90 [8] of 20 µg/mL (≈ 49.6 µM), an MIC90 [9] of 6 µg/mL (≈ 14.9 µM) and a CC50 at 48 h [2] of 3 µg/mL (≈ 7.44 µM). It also gave a selectivity ratio [10] of 0.1.

In the case of `CCCc1cc(=O)oc2c1c(OCCN1CCOCC1)cc1oc([N+](=O)[O-])c(C(C)C)c12`, the MIC90 [8] is reported as > 22 µg/mL, the MIC90 [9] is reported as > 22 µg/mL and the CC50 at 48 h [2] is reported as 22 µg/mL (≈ 49.5 µM). For the same compound, the selectivity ratio [10] was < 1.

With `CCCc1cc(=O)oc2c1c(OC)cc1oc([N+](=O)[O-])cc12` the MIC90 [8] was < 0.2 µg/mL, the MIC90 [9] was < 0.2 µg/mL and the CC50 at 48 h [2] was 0.3 µg/mL (≈ 0.989 µM). For the same compound, the selectivity ratio [10] was > 2.

With `CC1(C)C=Cc2c(c3c(CN4CCSCC4)cc(=O)oc3c3cc([N+](=O)[O-])oc23)O1` the MIC90 [8] was < 0.3 µg/mL, the MIC90 [9] was < 0.3 µg/mL and the CC50 at 48 h [2] was 1 µg/mL (≈ 2.33 µM). For the same compound, the selectivity ratio [10] was > 5.
